ChEMBL document CHEMBL1142004, “Dipeptidyl aspartyl fluoromethylketones as potent caspase inhibitors: peptidomimetic replacement of the P2 alpha-amino acid by a alpha-hydroxy acid” (Bioorg Med Chem Lett, 2005)

Key:
HeLa = assay: Concentration tested for 50% of TNF- alpha induce HeLa cell protection was determined; format: functional, cell-based; details: Homo sapiens
Outline: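 HeLa cells were treated with TNF-α to induce apoptosis, with inhibitor present. Viability was quantified by calcein AM uptake. The value is the inhibitor concentration giving 50% cell protection.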

[1] = target: T1, Calpain-1 catalytic subunit (Homo sapiens, UniProt P07384); assay: Inhibitory concentration against Calpain 1
T1 sequence (P07384 whole entry): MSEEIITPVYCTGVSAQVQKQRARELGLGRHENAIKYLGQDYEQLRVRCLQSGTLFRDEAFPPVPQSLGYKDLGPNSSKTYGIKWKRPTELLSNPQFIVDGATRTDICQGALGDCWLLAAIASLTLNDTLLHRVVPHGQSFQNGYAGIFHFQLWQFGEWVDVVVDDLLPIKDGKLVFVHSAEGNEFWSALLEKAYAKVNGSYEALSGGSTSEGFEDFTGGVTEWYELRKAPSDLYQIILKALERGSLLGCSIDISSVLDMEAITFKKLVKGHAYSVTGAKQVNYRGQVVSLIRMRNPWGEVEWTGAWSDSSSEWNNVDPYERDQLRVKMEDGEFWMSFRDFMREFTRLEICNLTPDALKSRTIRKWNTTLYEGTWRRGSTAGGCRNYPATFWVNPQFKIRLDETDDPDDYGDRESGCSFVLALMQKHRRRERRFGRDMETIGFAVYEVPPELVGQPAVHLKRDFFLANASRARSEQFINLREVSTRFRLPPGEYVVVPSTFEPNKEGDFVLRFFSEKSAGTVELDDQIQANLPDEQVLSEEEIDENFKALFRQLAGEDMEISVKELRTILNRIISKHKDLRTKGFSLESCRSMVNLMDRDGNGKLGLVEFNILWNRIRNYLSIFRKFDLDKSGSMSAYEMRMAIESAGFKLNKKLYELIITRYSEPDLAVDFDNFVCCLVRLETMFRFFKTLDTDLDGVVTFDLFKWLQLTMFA
Outline: (§1)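 Isolated-enzyme inhibition assays (calpain-1, cathepsin B, factor Xa) tested inhibitor at concentrations up to 100,000 nM. The read-out was IC50.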

Caspase-6 = target: T2, Caspase-6 (Homo sapiens, UniProt P55212); assay: Inhibitory concentration against Caspase-6
T2 sequence (P55212 whole entry): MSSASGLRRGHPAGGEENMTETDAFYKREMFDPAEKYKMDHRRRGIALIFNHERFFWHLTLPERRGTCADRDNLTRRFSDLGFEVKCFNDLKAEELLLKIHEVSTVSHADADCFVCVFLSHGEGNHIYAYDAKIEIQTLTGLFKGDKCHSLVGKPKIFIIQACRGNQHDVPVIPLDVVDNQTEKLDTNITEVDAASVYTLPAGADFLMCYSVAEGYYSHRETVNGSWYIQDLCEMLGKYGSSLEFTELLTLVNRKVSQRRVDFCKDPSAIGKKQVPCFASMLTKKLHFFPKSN

Caspase-7 = target: T3, Caspase-7 (Homo sapiens, UniProt P55210); assay: Inhibitory concentration against Caspase-7
T3 sequence (P55210 whole entry): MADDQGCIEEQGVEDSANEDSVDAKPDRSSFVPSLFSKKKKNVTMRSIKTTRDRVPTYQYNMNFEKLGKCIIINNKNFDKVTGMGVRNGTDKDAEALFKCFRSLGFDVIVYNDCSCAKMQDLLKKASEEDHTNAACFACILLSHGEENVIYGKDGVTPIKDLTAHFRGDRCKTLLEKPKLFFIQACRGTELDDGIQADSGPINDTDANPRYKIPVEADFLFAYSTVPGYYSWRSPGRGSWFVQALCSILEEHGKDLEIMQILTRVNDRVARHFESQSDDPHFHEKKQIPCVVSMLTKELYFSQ

Caspase-8 = Caspase-8 (Homo sapiens, UniProt Q14790); assay: Inhibitory concentration against Caspase-8
Caspase-9 = target: T4, Caspase-9 (Homo sapiens, UniProt P55211); assay: Inhibitory concentration against Caspase-9
T4 sequence (P55211 whole entry): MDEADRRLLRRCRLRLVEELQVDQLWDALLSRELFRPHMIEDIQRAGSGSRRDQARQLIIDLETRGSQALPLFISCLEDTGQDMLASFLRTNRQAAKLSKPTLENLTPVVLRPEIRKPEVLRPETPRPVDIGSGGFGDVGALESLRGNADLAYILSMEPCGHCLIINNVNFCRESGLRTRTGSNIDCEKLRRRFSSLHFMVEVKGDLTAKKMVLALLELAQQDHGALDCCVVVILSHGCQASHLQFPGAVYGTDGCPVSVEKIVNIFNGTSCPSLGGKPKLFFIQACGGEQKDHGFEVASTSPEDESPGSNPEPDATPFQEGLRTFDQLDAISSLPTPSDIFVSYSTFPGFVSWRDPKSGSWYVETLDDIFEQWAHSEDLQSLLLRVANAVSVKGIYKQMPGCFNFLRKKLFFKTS

[2] = Inhibitory concentration against Cathepsin B; outline: as §1
Caspase-3 = target: T5, Caspase-3 (Homo sapiens, UniProt P42574); assay: Inhibitory concentration against human caspase-3
T5 sequence (P42574 whole entry): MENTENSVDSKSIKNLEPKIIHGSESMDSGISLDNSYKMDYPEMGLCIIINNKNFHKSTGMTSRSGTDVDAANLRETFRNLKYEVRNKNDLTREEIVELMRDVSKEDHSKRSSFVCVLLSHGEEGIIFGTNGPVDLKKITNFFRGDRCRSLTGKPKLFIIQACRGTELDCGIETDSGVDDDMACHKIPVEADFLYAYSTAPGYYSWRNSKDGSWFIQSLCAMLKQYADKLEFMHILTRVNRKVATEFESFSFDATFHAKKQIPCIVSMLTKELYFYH

[3] = Inhibitory concentration against Coagulation factor X; outline: as §1
Mus musculus [4] = assay: Survival of mice with 0 mg/kg of compound treatment after induction of apoptosis by anti-Fas antibody at 1 hr (n=6); format: functional
Outline: (§2)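 Mice received an IV injection of anti-Fas monoclonal antibody; untreated controls received 8 µg. Five minutes later they received an IV dose of inhibitor in an aqueous vehicle containing 50 mM Tris–HCl, or vehicle alone. Six mice per group. Survivors were counted at 1, 3, 6 and 24 h and at 3 days, when the experiment ended, and reported as a percentage of each group.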

Mus musculus [5] = assay: Survival of mice with 0 mg/kg of compound treatment after induction of apoptosis by anti-Fas antibody at 3 hr (n=6); format: functional; outline: as §2
Mus musculus [6] = assay: Survival of mice with 0 mg/kg of compound treatment after induction of apoptosis by anti-Fas antibody at 6 hr (n=6); format: functional; outline: as §2
[7] = Inhibitory concentration against Caspase-1
Mus musculus [8] = assay: Survival of mice with 1 mg/kg of compound treatment after induction of apoptosis by anti-Fas antibody at 3 hr (n=6); format: functional; outline: as §2
Mus musculus [9] = assay: Survival of mice with 1 mg/kg of compound treatment after induction of apoptosis by anti-Fas antibody at 6 hr (n=6); format: functional; outline: as §2
Mus musculus [10] = assay: Survival of mice with 0 mg/kg of compound treatment after induction of apoptosis by anti-Fas antibody at 24 hr (n=6); format: functional; outline: as §2
Mus musculus [11] = assay: Survival of mice with 0 mg/kg of compound treatment after induction of apoptosis by anti-Fas antibody at 3 days(n=6); format: functional; outline: as §2
Mus musculus [12] = assay: Survival of mice with 1 mg/kg of compound treatment after induction of apoptosis by anti-Fas antibody at 24 hr (n=6); format: functional; outline: as §2
Mus musculus [13] = assay: Survival of mice with 1 mg/kg of compound treatment after induction of apoptosis by anti-Fas antibody at 3 days(n=6); format: functional; details: 72 h; outline: as §2
Mus musculus [14] = assay: Survival of mice with 10 mg/kg of compound treatment after induction of apoptosis by anti-Fas antibody at 1 hr (n=6); format: functional; outline: as §2
Mus musculus [15] = assay: Survival of mice with 10 mg/kg of compound treatment after induction of apoptosis by anti-Fas antibody at 3 hr (n=6); format: functional; outline: as §2
Mus musculus [16] = assay: Survival of mice with 10 mg/kg of compound treatment after induction of apoptosis by anti-Fas antibody at 6 hr (n=6); format: functional; outline: as §2
Mus musculus [17] = assay: Survival of mice with 10 mg/kg of compound treatment after induction of apoptosis by anti-Fas antibody at 24 hr (n=6); format: functional; outline: as §2
Mus musculus [18] = assay: Survival of mice with 10 mg/kg of compound treatment after induction of apoptosis by anti-Fas antibody at 3 days(n=6); format: functional; details: 72 h; outline: as §2
Mus musculus [19] = assay: Survival of mice with 0.25 mg/kg of compound treatment after induction of apoptosis by anti-Fas antibody at 1 hr (n=6); format: functional; outline: as §2
Mus musculus [20] = assay: Survival of mice with 0.25 mg/kg of compound treatment after induction of apoptosis by anti-Fas antibody at 3 hr (n=6); format: functional; outline: as §2
Mus musculus [21] = assay: Survival of mice with 0.25 mg/kg of compound treatment after induction of apoptosis by anti-Fas antibody at 6 hr (n=6); format: functional; outline: as §2
Mus musculus [22] = assay: Survival of mice with 0.25 mg/kg of compound treatment after induction of apoptosis by anti-Fas antibody at 24 hr (n=6); format: functional; outline: as §2
Mus musculus [23] = assay: Survival of mice with 0.25 mg/kg of compound treatment after induction of apoptosis by anti-Fas antibody at 3 days(n=6); format: functional; details: 72 h; outline: as §2

Chain of Caspase-8 (Q14790 217-374 limits assumed): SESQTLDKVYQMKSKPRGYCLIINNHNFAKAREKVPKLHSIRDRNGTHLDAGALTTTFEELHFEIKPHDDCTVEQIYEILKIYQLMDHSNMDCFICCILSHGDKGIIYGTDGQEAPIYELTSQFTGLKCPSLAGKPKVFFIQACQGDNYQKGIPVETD
Chain of Caspase-8 (Q14790 385-479 limits assumed): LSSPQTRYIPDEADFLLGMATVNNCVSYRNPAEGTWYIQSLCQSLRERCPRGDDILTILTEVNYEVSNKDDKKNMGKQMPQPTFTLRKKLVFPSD

`CC(C)[C@H](NC(=O)Oc1ccccc1)C(=O)NC(CC(=O)O)C(=O)CF` (some centres undefined) showed a Concentration (HeLa) of 250 nM.

Compound `CC(C)[C@H](OC(=O)Nc1ccccc1)C(=O)NC(CC(=O)O)C(=O)CF` (some centres undefined) has a Concentration (HeLa) of 200 nM, an IC50 [1] of over 100 µM and an IC50 (Caspase-6) of 50 nM. The IC50 (Caspase-7) was 11 nM, the IC50 (Caspase-8) was 17 nM and the IC50 (Caspase-9) was 30 nM. For the same compound, the IC50 [2] was over 100 µM, the IC50 (Caspase-3) was 17 nM and the IC50 [3] was over 100 µM. For the same compound, the Survival (Mus musculus [4]) was 0%, the Survival (Mus musculus [5]) was 0% and the Survival (Mus musculus [6]) was 0%. The IC50 [7] was 12 nM, the survival at 1 mg/kg (Mus musculus [8]) was 100% and the survival at 1 mg/kg (Mus musculus [9]) was 100%. The Survival (Mus musculus [10]) was 0%, the Survival (Mus musculus [11]) was 0% and the survival at 1 mg/kg (Mus musculus [12]) was 50%. The survival at 1 mg/kg (Mus musculus [13]) was 0%, the survival at 10 mg/kg (Mus musculus [14]) was 100% and the survival at 10 mg/kg (Mus musculus [15]) was 100%. For the same compound, the survival at 10 mg/kg (Mus musculus [16]) was 100%, the survival at 10 mg/kg (Mus musculus [17]) was 83% and the survival at 10 mg/kg (Mus musculus [18]) was 83%. For the same compound, the survival at 0.25 mg/kg (Mus musculus [19]) was 100%, the survival at 0.25 mg/kg (Mus musculus [20]) was 100% and the survival at 0.25 mg/kg (Mus musculus [21]) was 0%. It also gave a survival at 0.25 mg/kg (Mus musculus [22]) of 0% and a survival at 0.25 mg/kg (Mus musculus [23]) of 0%.

Compound `CC(C)[C@H](OC(=O)Nc1ccccc1)C(=O)NC(CC(=O)O)C(=O)COc1cc(C(F)(F)F)nn1-c1ccccc1` (some centres undefined) has a Concentration (HeLa) of 1100 nM.

In the case of `CC(C)[C@H](OC(=O)Nc1ccc(Cl)cc1Cl)C(=O)NC(CC(=O)O)C(=O)CF` (some centres undefined), the Concentration (HeLa) is reported as 100 nM.

With `CC(C)[C@H](OC(=O)Nc1ccccc1)C(=O)NC(CC(=O)O)C(=O)COC(=O)c1c(Cl)cccc1Cl` (some centres undefined) the Concentration (HeLa) was 1000 nM.

Work on `C[C@H](OC(=O)Nc1ccccc1)C(=O)NC(CC(=O)O)C(=O)CF` (some centres undefined) yielded a Concentration (HeLa) of 1400 nM.
